# Screening results deposited in PubChem BioAssay by several laboratories.
# Lmaj promast – reduces viability of Leishmania major promastigotes; resazurin fluorescence viability; inhibition, % at 10 µM; 200,000 tested, 9% active;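 also: promastigotes grown with compound for 44 hours at 28 °C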
# PKD1 inh – blocks activity of human protein kinase D1; AID 797; PKD1 kinase fluorescence polarization assay; inhibition, % (test concentration not listed); 200,000 tested, 0.056% active
# Rad51 HR inh – Rad51 (human) homologous recombination inhibition. hRad51 DNA strand exchange, fluorescence dequenching. AID 1385. 200,000 tested, 0.085% active. inhibition, % at 10 µM. Q06609;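 active = inhibition above 40% at the single screening dose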;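 also: 0% = DMSO control wells and 100% = blanks with heterologous ssDNA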
# Target sequence (Q06609 whole entry, looked up): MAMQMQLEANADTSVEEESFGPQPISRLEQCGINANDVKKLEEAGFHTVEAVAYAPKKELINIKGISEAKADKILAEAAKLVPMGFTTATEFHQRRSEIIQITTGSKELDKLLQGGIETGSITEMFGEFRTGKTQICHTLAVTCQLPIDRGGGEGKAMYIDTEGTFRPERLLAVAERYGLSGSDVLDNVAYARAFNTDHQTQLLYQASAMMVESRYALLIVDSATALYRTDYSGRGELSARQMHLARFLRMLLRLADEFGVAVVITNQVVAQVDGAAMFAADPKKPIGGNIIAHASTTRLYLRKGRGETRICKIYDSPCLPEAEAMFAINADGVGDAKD
#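 material = hRad51 filaments on single-stranded DNA | timing = filaments 15 min 37 °C, then compound 30 min | signal = FRET fluorescence dequenching, excitation 485 nm, emission 520 nm | benchmarks = control wells and blank wells on each plate | evaluation = percent inhibition relative to plate controls and blanks | compound = 10 µM final, single point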
# CHOP inhibitor – inhibitors of CHOP induction in ER stress response; CHO-K1 CHOP-promoter luciferase, tunicamycin-induced, 15-18 h; inhibition, % at 10 µM; 220,000 tested, 3.8% active; AID 2732;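 active = compounds that reduced the stress-induced luciferase reporter signal by more than about 70% of percent inhibition, limit read from the data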;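 also: 0% = tunicamycin plus vehicle and 100% = wells without tunicamycin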
# Wee1 degr inh – inhibitors of human Wee1 degradation. P30291. HeLa Luc-Wee1K328M stability, luciferase luminescence; 100% = proteasome inhibitor MG132 effect. reporter increase, % at 5 µM. 220,000 tested, 1.2% active. AID 1321;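 active = activation above the mean of all tested compounds plus 3 SD, set per screening run, cut at about 8.8% in these data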;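 also: cells exposed to compound for 20 h before luminescence read; 0% = DMSO alone and 100% = MG132 at 30 µM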
# Arbovirus inh – blocks arbovirus infection; inhibition, % at 10 µM; 200,000 tested, 0.37% active; AID 1251; arbovirus infection cell-based antiviral screen; in the data active = inhibition above about 30%
# The depositor's hits bear a star; nt = no result shown. Hits are enriched below; roughly 12% of the tested compounds scored in any of these assays. Rule as the data show it, unless noted: active = inhibition above about 50%; inactive = the rest.
SMILES,Lmaj promast,PKD1 inh,Rad51 HR inh,CHOP inhibitor,Wee1 degr inh,Arbovirus inh
CC(NC(=O)Cn1cc(C(F)(F)F)ccc1=O)c1ccc(F)cc1 (configuration not stated),-5,-2,-3,6,-5,-1
N#Cc1cc2ccc(N3CCOCC3)cc2cc1C#N,99*,2,0,nt,1,-1
COc1cccc(/C=N/NC(=O)CSCC(=O)Nc2ccccc2)c1O,99*,8,1,46,-1,-30
CCc1nnc(NC(=O)CSc2nc(-c3ccccc3)cc(-c3ccc(F)cc3)c2C#N)s1,-6,-6,-2,84*,1,-10
Cc1ccc(Nc2nc(N/N=C/c3c[nH]c4ccccc34)nc(N3CCOCC3)n2)cc1,54*,3,13,95*,5,-42
CCOC(=O)CNC(=O)CSc1nnc(NC(=O)c2ccccc2Cl)s1,0,-4,-4,0,4,1
O=C(Nc1cnn(Cc2ccc(Cl)c(Cl)c2)c1)c1nc2ncccn2n1,8,2,-14,17,-1,-26
CCOC(=O)N1CCN(CCC(=O)c2ccc(Cl)cc2)CC1,94*,-7,nt,-16,-1,-30
Cc1cc(=O)oc2cc(OCCCC[n+]3ccccc3)ccc12,nt,nt,6,7,0,nt
Cc1csc(NC(=O)c2c(O)c3c(n(CC(C)C)c2=O)CCCC3)n1,3,-6,0,52,2,55*
CCN(CC)S(=O)(=O)c1cccc(NC(=O)CNC2CCCCCC2)c1,nt,nt,16,-11,2,nt
O=C(N/N=C/c1ccc(Br)s1)c1cccc([N+](=O)[O-])c1,19,3,5,28,1,-5
COc1ccc(OC)c(/C=C/c2c([N+](=O)[O-])c(=O)n(C)c(=O)n2C)c1,47,-8,nt,18,-2,0
CCCCn1c(=O)[nH]c(=O)c2c1nc(-c1ccccc1F)n2Cc1ccccc1OC,41,10,23,55,0,-12
COc1ccc(F)cc1S(=O)(=O)N1CC(C)CC(C)C1 (configuration not stated),-3,-3,5,6,-1,3
COc1ccc(CC(=O)NNC(=S)NCC2CC2)cc1OC,nt,nt,-31,12,1,nt
Cc1ccc(-c2noc(CCCC(=O)Nc3cccnc3)n2)cc1,-5,-1,-4,78*,1,8
S=C(Nc1ccc(Cl)cc1Cl)Nc1ccccc1Oc1ccccc1,7,-7,-3,78*,0,-5
COc1ccc([N+](=O)[O-])cc1C(=O)Nc1ccc(Cc2ccncc2)cc1,1,-6,-2,-2,-1,-13
Cc1c(NC(=O)/C(C#N)=C/c2cccs2)c(=O)n(-c2ccccc2)n1C,67*,-3,-1,20,1,4
CC1CCN(c2cc(N3CCOCC3)c(F)cc2[N+](=O)[O-])CC1,0,-5,-4,82*,3,1
O=C(COC(=O)Cc1ccc(Cl)cc1Cl)NCCC1=CCCCC1,54*,-7,-9,54,0,2
COc1ccc(/C=N/NC(=O)c2ccncc2)cc1CSc1nc2ccccc2s1,19,-4,-8,26,0,-13
CCn1cc(C(=O)Nc2ccc3c(c2)OCCO3)c2cc(OC)c(OC)cc2c1=O,51*,-7,2,24,3,-2
CCCc1nnc(SCC(=O)N2CCCC(C)C2)n1CCOC (configuration not stated),-5,2,2,0,2,-1
SMILES,Lmaj promast,PKD1 inh,Rad51 HR inh,CHOP inhibitor,Wee1 degr inh,Arbovirus inh
CCOC(=O)c1ccc(NC(=O)/C=C/c2cccs2)cc1,14,3,12,-12,11*,3
Cc1ccc(NC(=S)N2CCn3cccc3C2c2cccnc2)cc1 (configuration not stated),81*,0,11,5,0,7
COc1ccc(NC(=O)CSc2nnnn2C)cc1,-6,5,33,-22,-2,6
CC1(C)N=C(SCC(=O)Nc2ccccc2)C(c2ccc(Cl)cc2)=N1,29,3,5,4,-2,-7
COC(=O)c1c(NC(=O)c2ccc(C)o2)sc2c1CCCCC2,6,-11,-10,-41,-2,5
O=C(O)CCN1c2ccccc2Sc2ccccc21,nt,nt,nt,3,-1,nt
FC(F)(F)COc1nc(N/N=C/c2cccnc2)nc(N2CCCCC2c2ccccn2)n1 (configuration not stated),51*,0,nt,5,-3,-6
CC(Sc1n[nH]c(N)n1)C(=O)Nc1cccc(S(=O)(=O)N2CCOCC2)c1 (configuration not stated),-4,0,3,2,-4,0
CC(C)OC(=O)c1ccc(NC(=O)c2ccco2)cc1,56*,-9,-2,7,2,1
COc1ccc(-c2noc(CCCC(=O)O)n2)cc1,-5,-17,-2,84*,4,-6
O=C(COc1ccc([N+](=O)[O-])cc1)N/N=C/c1cc([N+](=O)[O-])ccc1N1CCOCC1,-3,1,6,24,-1,-13
COCCn1nnnc1C(C(C)C)N(Cc1cccnc1)Cc1ccccc1Cl (configuration not stated),66*,-5,5,4,-1,-4
CCCCOc1ccc(Cl)cc1CSc1nnc(CC)n1N,88*,-3,-1,4,2,12
O=C(Cc1ccccc1)Nc1ccc(C(=O)NCC2COc3ccccc3O2)cc1 (configuration not stated),3,2,1,31,0,0
CCOC(=O)C1=C(N)Oc2ccc3ccccc3c2C1c1cccnc1 (configuration not stated),98*,-5,1,26,-1,-3
COc1cc(OC)nc(NC(=O)COC(=O)c2cccc(Cl)c2)n1,-5,6,0,27,3,6
CN(C)c1ccc(N=Nc2cccc3ccoc23)cc1,nt,nt,10,7,9.0*,nt
CC(=O)N1CCC(N2CCN(Cc3ccc(C)cc3)C(CCO)C2)CC1 (configuration not stated),19,-2,-8,-14,-3,9
O=C(COC(=O)c1ccc(Br)o1)NCC1CCCO1 (configuration not stated),-4,-6,1,-24,2,4
NNC(=O)COc1ccc(-c2n[nH]c(C(F)(F)F)c2-c2ccc(Br)cc2)c(O)c1,7,1,4,-1,1,3
COc1ccc(Cl)cc1NC(=O)CN1CCC(n2nnc3cc(C)ccc32)CC1,23,7,-8,73*,3,-8
COc1ccc2c(c1)nc(N)n2Cc1ccccc1,64*,-11,nt,-28,0,7
O=C(NCc1ccc2c(c1)OCO2)c1ccc(CS(=O)(=O)Cc2cccc(Cl)c2)o1,79*,-9,-2,29,-1,0
O=C(/C=C/c1ccccc1)N1CCN(CC(O)COc2ccccc2)CC1 (configuration not stated),78*,-1,1,43,0,3
